Experimental data as given in ChEMBL document CHEMBL4513216, “Probing the Open Global Health Chemical Diversity Library for Multistage-Active Starting Points for Next-Generation Antimalarials” (ACS Infect Dis, 2020).

Assay: Toxicity liver stage against HepG2, at 10uM
Assay type: cell-based
Design: test concentration 10 uM, cell line HepG2-A16-CD81EGFP
Details: human, HepG2-A16-CD81EGFP cells; read-out: INHIBITION
Method in brief: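 Uninfected HepG2-A16-CD81EGFP cells, 3 × 10^3 per well, 1536-well, plated on prespotted compound at 10 μM final, parasite-free screening media added to match infected plates; puromycin 10 μM positive, DMSO 0.5% negative; run in parallel with 48 h PbLuc assay at 37 °C, 5% CO2; viability by CellTiter-Glo luminescence, normalized to controls.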

SMILES	cytotoxicity at 10 µM [%]
O=C(c1ccoc1)N1CCCN(CC2CCOc3ccccc3C2)CC1 (stereo unspecified)	0.0531
COc1ccc(C(=O)NCC(=O)N(Cc2ccsc2)C2CC2)cc1OC	0.995
COC(=O)c1cc(NS(=O)(=O)c2cn(C)cn2)c(F)cc1F	14.8
Cc1cc(=O)n2nc(Oc3cccc(C(N)=O)c3)sc2n1	-7.88
CCc1nc(C2CCCN(C(=O)CN(C)S(C)(=O)=O)C2)no1 (stereo unspecified)	-3.22
Cc1cc(C)n(CC(C)NC(=O)c2cc(C(C)C)on2)n1 (stereo unspecified)	0.5
O=C(c1ccc(OCC2CC2)nc1)N1CCCC(n2cccn2)C1 (stereo unspecified)	-12.4
CN(CCc1ccccn1)[C@@H]1CCN(c2cccc(C#N)n2)C[C@H]1O	-13.9
O=C(Nc1ccc(N2CCCCC2)nc1)N1CCc2sccc2C1	-7.98
CCn1nnc2cc(C(=O)N3CCCC3Cn3cc(C)cn3)ccc21 (stereo unspecified)	-9.8
CCOc1ccc(-c2c(C#N)c(N)nc3c2COCC3)cn1	-0.339
COC(=O)c1ncccc1N1CCCC1	-3.1
COCCC(=O)NCC1Cn2nnc(-c3cccc(F)c3)c2CO1 (stereo unspecified)	0.0508
Cc1cnn(CC(C)NCC(=O)NCCOc2ccccc2)c1 (stereo unspecified)	1.36
CC(=O)NC1CCCN(C(=O)NCc2ccc(-c3ccn[nH]3)cc2)C1 (stereo unspecified)	-7.84
O=C(CSc1ccccc1)N1CCC(N2CCCCC2=O)CC1	11.2
COc1cc(C(=O)NCCS(=O)(=O)N(C)C)c2ccccc2n1	-0.0932
OC1CN(c2nc3c(C(F)(F)F)cccc3s2)C1	-8.37
CCc1nnc2n1CCN(c1nc(C)cc(N(C)C)n1)C2	-5.89
CN1[C@@H](c2ccccc2)[C@@H](C(=O)NCC2CCOCC2)C[C@@]1(C)C(=O)O	-40.4
CCCn1nc2c(cc1=O)CN(CCN1CCCC1=O)CC2	-11.6
CO[C@@H]1CN(S(=O)(=O)c2cn(C)cn2)[C@@H]2CCCO[C@@H]21	-125
CCN(CC)Cc1cc(=O)n2c(n1)CN(C(=O)c1ccnnc1)CCC2	6.66

SMILES	cytotoxicity at 10 µM [%]
CCSCCNC(=O)C(c1cccc(F)c1)N(C)C (stereo unspecified)	-11.9
O=C(C1CCSCC1)N1CC[C@H]2OCC[C@@]2(COCC2CC2)C1	-1.16
O=C(Nc1ccccc1-c1ccccc1)NC1CCC2(C1)OCCO2 (stereo unspecified)	8.84
CCc1ccc(OCC(O)CN2CCN(CCO)CC2)cc1 (stereo unspecified)	-11.9
COc1ccc(C(=O)N2CCCC2c2ccco2)cc1OC (stereo unspecified)	1.03
CC(c1ccon1)N(C)S(=O)(=O)NCc1ccccc1 (stereo unspecified)	-0.174
COC(C(=O)NCc1c(C)nc2cc(=O)[nH]n2c1C)c1ccccc1 (stereo unspecified)	0.493
CNS(=O)(=O)c1ccccc1N1CCN(C(=O)NC(C)C)CC1	9.44
CCc1nnc2n1CCN(Cc1ncc(-c3ccccc3)o1)C2	-3.98
CC(=O)N1CCC(Cc2cccc(-c3c(C)noc3C)n2)C1 (stereo unspecified)	0.664
Cn1c(NC(=O)CCS(=O)(=O)C2CCCC2)nc2cc(Cl)ccc21	7.42
Cc1nnc2n1CCN(C(=O)c1cc(Cl)c(Cl)n1C)C2	-4.05
COc1coc(CN2CCCC(CCc3c(F)cccc3F)C2)cc1=O (stereo unspecified)	1.18
O=C(C1CCCC1)N1CC2(CCN(C3COC3)C2)Cc2ccccc21 (stereo unspecified)	10.1
Cc1noc(C[C@@H]2COC[C@H]3CN(S(=O)(=O)C4CC4)C[C@@H]23)n1	8.37
NCCC1CN(Cc2cnc3c(-c4ccccc4)cnn3c2)CCO1 (stereo unspecified)	-3.92
Cc1n[nH]c(C)c1CNCC(O)c1ccc(F)c(F)c1 (stereo unspecified)	4.32
CCc1n[nH]c(C2CN(C(=O)c3csnn3)CCO2)n1 (stereo unspecified)	-2.5
Cn1nc(C(=O)NC2CC(C)(C)NC(C)(C)C2)cc1NC(=O)C1CC1	0.754
Cc1cnccc1CCNC(=O)Nc1cnc(N(C)C)nc1	7.75
O=C(NCC1CCCO1)c1c(-n2cnnn2)sc2c1CCC2 (stereo unspecified)	-16.3
O=C(CN1CCCc2cc(F)cc(F)c21)Nc1ccc(Br)cn1	11
COC(=O)C(c1cc(F)ccc1F)N(C)C(=O)c1ccccn1 (stereo unspecified)	-2.72

SMILES	cytotoxicity at 10 µM [%]
COc1cccc(COCC(O)CN(C)c2ccc(C)cc2C)c1 (stereo unspecified)	9.66
Cc1noc(C)c1CN1CCN(Cc2nccn2C)C(C)C1 (stereo unspecified)	-5.38
Cc1cc(CNC(=O)C2CCC(=O)N(Cc3ccccc3F)C2)on1 (stereo unspecified)	-5.26
Cc1csc(CCNC(=O)C2CCN(CC(N)=O)CC2)n1	-5.26
O=C(O)c1ccc2[nH]cc(CN3CCCC3)c2c1	-2.66
O=C(O)CCc1cccc(C2CCCN2Cc2cccc(Cl)c2)n1 (stereo unspecified)	-22.6
CN(C)CCn1c2c(ccc1=O)CCN(C(=O)c1cccs1)CC2	0.0915
N#CC1(C(=O)N2CCN(Cc3cscn3)CC2)CCCCC1	-3.27
CC(C)c1n[nH]c(C2CN(CCCS(C)(=O)=O)CCO2)n1 (stereo unspecified)	-11.9
Cc1sc(C(=O)NS(C)(=O)=O)cc1-c1ccc(F)cc1	2.53
CC(NC(=O)CCc1cccc(OC2CCCC2)c1)c1nncn1C (stereo unspecified)	7.2
COCc1nc(C)cc(Nc2ccc3c(c2)CC(=O)N3)n1	1.41
O=C(O)C1CN(c2cccc(Cl)c2)CCO1 (stereo unspecified)	-12.4
CCc1nn(C)c(Cl)c1CN1CCN(c2ccc(C(N)=O)cn2)CC1	9.83
O=C(N1CCOCC(O)C1)C1(c2ccc(Cl)cc2)CCC1 (stereo unspecified)	-4.24
COc1cccc(N2CCN(C(=O)c3noc4c3CCCCC4)CC2)c1	9.4
CCc1nnc2n1CCN(CC(=O)N1CCc3ccccc3C1)C2	-7.83
Cn1nc(-c2cccs2)cc1[C@H]1CN2CC[C@H]1C[C@@H]2CNS(C)(=O)=O	-1.39
CS(=O)(=O)NCCCN1CCCC1c1cccc(Br)c1 (stereo unspecified)	-2.51
CN(Cc1ccc(C(=O)NCC2COCCO2)c(=O)[nH]1)CC(C)(C)C (stereo unspecified)	3.21
Cc1cn2c(n1)CCC(NC(=O)c1ccc(CS(C)(=O)=O)cc1)C2 (stereo unspecified)	-2.19
O=c1nc(CNc2ccccc2)[nH]n1Cc1ccccc1	4.13
O=C([C@@H]1COC[C@H]2CN(c3ccncn3)C[C@H]21)N1CCCC1	-133

SMILES	cytotoxicity at 10 µM [%]
c1coc(CN2CCC3(CC2)COC(COCC2CC2)C3)c1 (stereo unspecified)	-4.37
COc1cc(CN(C)C(=O)NCCC(=O)NC2CCCC2)ccc1SC	-8.9
c1ccc(CN2CCC3(COCc4cnc(NCC5CC5)nc43)C2)cc1 (stereo unspecified)	12.5
Cc1ccsc1C(=O)NCc1ccnc(C2CCCOC2)n1 (stereo unspecified)	-23.6
CCc1nc2n(n1)CC(NCc1cc(OC)c3c(c1)OCO3)CC2 (stereo unspecified)	4.23
COc1cc2c(cc1OC)S(=O)(=O)N(Cc1cnn(C)c1)C2=O	12.6
CCC1(CO)CCCN(C(=O)c2cc(COc3cccc(F)c3)[nH]n2)C1 (stereo unspecified)	5.31
CC1=Nc2c(c(O)nn2C2CCOCC2)C(c2cccnc2)S1 (stereo unspecified)	5.11
COc1cc2c(cc1CNC(=O)C(C)n1ccnc1C(C)C)CCC2 (stereo unspecified)	0.719
CC1COCCN1Cc1nc(-c2cccs2)no1 (stereo unspecified)	-7.79
Cc1cnn(CCNCc2ccc(C#N)cc2F)c1	-2.73
COCc1nc2cc(NCc3ccc(CO)o3)ccc2o1	-16.2
CC(C)n1cc(CN2CCCN(C(=O)c3cccnc3O)CC2)cn1	4.29
c1cnc(-c2noc(C3CN(Cc4ccsc4)C3)n2)cn1	0.435
COCc1noc(Cn2c(=O)[nH]c3ccccc32)n1	4.84
CCN(Cc1c(F)cccc1F)C(=O)c1ccncc1O	-1.22
CCOCc1nn(CC2CC2)c2c1CN(Cc1cccs1)CC2	-108
CCc1nnsc1C(=O)NC(CC(C)C)C(=O)OC (stereo unspecified)	11.4
CCOC(=O)CNC(=O)c1cc2n(n1)CCCO2	1.43
Cc1cnn(CCNCc2csc(-c3cccs3)n2)c1	-9.91
Cn1cc(C2CCCN2C(=O)c2cnc(-c3ccco3)s2)cn1 (stereo unspecified)	3.88
CCN(Cc1ccncc1)CC1(O)CCN(C(=O)c2cccc(C)c2)C1 (stereo unspecified)	-25.1
Cc1noc([C@@]23CCO[C@@H]2CCN(C(=O)CCC(C)C)C3)n1	10.3

SMILES	cytotoxicity at 10 µM [%]
Cc1cccc(C2CCCN(C(=O)CN3C(=O)CCNC3=O)C2)c1 (stereo unspecified)	-2.56
CCN(CC(F)(F)F)C(=O)C1CCCN(Cc2cscn2)C1 (stereo unspecified)	-8.64
CCN(Cc1ccccc1)c1ncnc2c(C)nn(CC)c12	-2.48
CN(C)CCN(Cc1ccccn1)C(=O)Nc1cccc(F)c1	8.94
COCC(=O)N1C[C@H]2CC[C@@]3(N=C(c4ccccc4)NC3=O)[C@H]2C1	3.83
NC(=O)NC(=O)CCn1ccc(-c2ccc(F)cc2)n1	4.19
CCOC(=O)c1coc(N2CCC(C(C)N3CCCC3)CC2)n1 (stereo unspecified)	-1.89
CN(C)C(=O)CN1CCc2onc(-c3ccccc3F)c2C1	2.45
Cc1ccccc1C(=O)N1CCC2(CC1)CC(c1cnn(C)c1)CO2 (stereo unspecified)	-75
CC(C)n1cnc(C2CN(C)c3ccc(C(=O)NCC4CC4)cc32)n1 (stereo unspecified)	-2.19
CCc1nnc2n1CCN(C(C(=O)NC1CC1)c1ccccc1)C2 (stereo unspecified)	-7.07
Cc1cccc(CN2CCC23CCCNC3)n1 (stereo unspecified)	2.55
OC(COc1ccc(F)cc1)CN1CCC(Cn2cccn2)CC1 (stereo unspecified)	-9.07
O=C(CCSC1CCc2ccccc2NC1=O)NCCCO (stereo unspecified)	-5.65
N[C@@H]1c2ccccc2C2(CCN(C(=O)c3ccc(CO)o3)CC2)[C@H]1O	3.92
O=C(NC1(c2cccc(F)c2)CCOCC1)c1ccccn1	-12.3
Cc1cc(C)n(CC2CN(c3cnc4ccccc4n3)CCO2)n1 (stereo unspecified)	-2.42
O=c1n(CCSCc2ccccc2Cl)nc2ccccn12	-7.68
Cn1ccnc1CN1CCC2(CC(=O)N(c3cncnc3)C2)C1 (stereo unspecified)	-0.799
